Results as given in ChEMBL document CHEMBL2040809, “Synthesis and biological activity evaluation of cytidine-5'-deoxy-5-fluoro-N-[(alkoxy/aryloxy)] carbonyl-cyclic 2',3'-carbonates” (Eur J Med Chem, 2012).
≈ marks a conversion by molar mass, not a printed value.

Columns and labels:
NCI-H69 = assay: Cytotoxicity against human NCI-H69 cells after 3 days MTT assay; format: functional, cell-based; settings: NCI-H69, 72 h
How it was run: (§1)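 Cells held as monolayers in DMEM with 10% supplement. Seeded in 96-well plates on day 0 at densities set by doubling time: 1 × 10⁴/mL for HeLa and NCI-69, 2 × 10⁴/mL for MCF-7, 3 × 10⁴/mL for PZ-HPV-7. Five dilutions (10⁻⁸–5 × 10⁻⁶ mol/l), freshly prepared, added for 72 h. Growth read by MTT (succinate dehydrogenase activity); IC50 derived.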

[1] = Cytotoxicity against human PZ-HPV-7 cells after 3 days MTT assay; format: functional, cell-based; settings: 72 h; how it was run: as §1
MCF7 = assay: Cytotoxicity against human MCF7 cells after 3 days MTT assay; format: functional, cell-based; settings: MCF7, 72 h; how it was run: as §1
HeLa = assay: Cytotoxicity against human HeLa cells after 3 days MTT assay; format: functional, cell-based; settings: 72 h; how it was run: as §1
Salmonella typhimurium [2] = assay: Mutagenic activity in Salmonella typhimurium TA1535 at 0.312 to 5 mg/plate preincubated for 20 mins before addition in presence of liver S9 mixture; format: toxicity, organism-based; settings: salmonella enterica subsp. enterica serovar typhimurium
How it was run: (§2)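 Pre-incubation trial (Trial II) with histidine-dependent auxotrophs. Test solution is pre-incubated with bacterial suspension and S9 mix (10% v/v) or substitution buffer before plating on selective agar. Revertant colonies are counted against the concurrent vehicle control. Triplicate plates per dose and per control (negative, vehicle, positive reference mutagens).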

Salmonella typhimurium [3] = assay: Mutagenic activity in Salmonella typhimurium TA1535 at 0.312 to 5 mg/plate preincubated for 20 mins before addition in absence of liver S9 mixture; format: toxicity, organism-based; settings: salmonella enterica subsp. enterica serovar typhimurium; how it was run: as §2
Salmonella typhimurium [4] = assay: Mutagenic activity in Salmonella typhimurium TA1537 at 0.312 to 5 mg/plate preincubated for 20 mins before addition in presence of liver S9 mixture; format: toxicity, organism-based; settings: salmonella enterica subsp. enterica serovar typhimurium; how it was run: as §2
Salmonella typhimurium [5] = assay: Mutagenic activity in Salmonella typhimurium TA1537 at 0.312 to 5 mg/plate preincubated for 20 mins before addition in absence of liver S9 mixture; format: toxicity, organism-based; settings: salmonella enterica subsp. enterica serovar typhimurium; how it was run: as §2
Salmonella typhimurium [6] = assay: Mutagenic activity in Salmonella typhimurium TA98 at 0.312 to 5 mg/plate preincubated for 20 mins before addition in presence of liver S9 mixture; format: toxicity, organism-based; settings: salmonella enterica subsp. enterica serovar typhimurium; how it was run: as §2
Salmonella typhimurium [7] = assay: Mutagenic activity in Salmonella typhimurium TA98 at 0.312 to 5 mg/plate preincubated for 20 mins before addition in absence of liver S9 mixture; format: toxicity, organism-based; settings: salmonella enterica subsp. enterica serovar typhimurium; how it was run: as §2
Salmonella typhimurium [8] = assay: Mutagenic activity in Salmonella typhimurium TA100 at 0.312 to 5 mg/plate preincubated for 20 mins before addition in presence of liver S9 mixture; format: toxicity, organism-based; settings: salmonella enterica subsp. enterica serovar typhimurium; how it was run: as §2
Salmonella typhimurium [9] = assay: Mutagenic activity in Salmonella typhimurium TA100 at 0.312 to 5 mg/plate preincubated for 20 mins before addition in absence of liver S9 mixture; format: toxicity, organism-based; settings: salmonella enterica subsp. enterica serovar typhimurium; how it was run: as §2
Salmonella typhimurium [10] = assay: Mutagenic activity in Salmonella typhimurium TA102 at 0.312 to 5 mg/plate preincubated for 20 mins before addition in presence of liver S9 mixture; format: toxicity, organism-based; settings: salmonella enterica subsp. enterica serovar typhimurium; how it was run: as §2
Salmonella typhimurium [11] = assay: Mutagenic activity in Salmonella typhimurium TA1535 at 0.312 to 5 mg/plate measured after incubation of upside down for 48 hrs in presence of liver S9 mixture; format: toxicity, organism-based; settings: salmonella enterica subsp. enterica serovar typhimurium, s9, 48 h
How it was run: (§3)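 Plate incorporation trial (Trial I) with histidine-dependent auxotrophs. Revertant colonies are counted against the concurrent vehicle control. Each dose and each control, including negative, vehicle and positive reference mutagens, run in triplicate plates.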

Salmonella typhimurium [12] = assay: Mutagenic activity in Salmonella typhimurium TA1535 at 0.312 to 5 mg/plate measured after incubation of upside down for 48 hrs in absence of liver S9 mixture; format: toxicity, organism-based; settings: salmonella enterica subsp. enterica serovar typhimurium; how it was run: as §3
Salmonella typhimurium [13] = assay: Mutagenic activity in Salmonella typhimurium TA1537 at 0.312 to 5 mg/plate measured after incubation of upside down for 48 hrs in presence of liver S9 mixture; format: toxicity, organism-based; settings: salmonella enterica subsp. enterica serovar typhimurium, s9, 48 h; how it was run: as §3
Salmonella typhimurium [14] = assay: Mutagenic activity in Salmonella typhimurium TA1537 at 0.312 to 5 mg/plate measured after incubation of upside down for 48 hrs in absence of liver S9 mixture; format: toxicity, organism-based; settings: salmonella enterica subsp. enterica serovar typhimurium; how it was run: as §3
Salmonella typhimurium [15] = assay: Mutagenic activity in Salmonella typhimurium TA98 at 0.312 to 5 mg/plate measured after incubation of upside down for 48 hrs in presence of liver S9 mixture; format: toxicity, organism-based; settings: salmonella enterica subsp. enterica serovar typhimurium, s9, 48 h; how it was run: as §3
Salmonella typhimurium [16] = assay: Mutagenic activity in Salmonella typhimurium TA98 at 0.312 to 5 mg/plate measured after incubation of upside down for 48 hrs in absence of liver S9 mixture; format: toxicity, organism-based; settings: salmonella enterica subsp. enterica serovar typhimurium; how it was run: as §3
Salmonella typhimurium [17] = assay: Mutagenic activity in Salmonella typhimurium TA100 at 0.312 to 5 mg/plate measured after incubation of upside down for 48 hrs in presence of liver S9 mixture; format: toxicity, organism-based; settings: salmonella enterica subsp. enterica serovar typhimurium, s9, 48 h; how it was run: as §3
Salmonella typhimurium [18] = assay: Mutagenic activity in Salmonella typhimurium TA100 at 0.312 to 5 mg/plate measured after incubation of upside down for 48 hrs in absence of liver S9 mixture; format: toxicity, organism-based; settings: salmonella enterica subsp. enterica serovar typhimurium; how it was run: as §3
Salmonella typhimurium [19] = assay: Mutagenic activity in Salmonella typhimurium TA102 at 0.312 to 5 mg/plate measured after incubation of upside down for 48 hrs in presence of liver S9 mixture; format: toxicity, organism-based; settings: salmonella enterica subsp. enterica serovar typhimurium, s9, 48 h; how it was run: as §3
Salmonella typhimurium [20] = assay: Mutagenic activity in Salmonella typhimurium TA102 at 0.312 to 5 mg/plate preincubated for 20 mins before addition in absence of liver S9 mixture; format: toxicity, organism-based; settings: salmonella enterica subsp. enterica serovar typhimurium; how it was run: as §2
Salmonella typhimurium [21] = assay: Mutagenic activity in Salmonella typhimurium TA102 at 0.312 to 5 mg/plate measured after incubation of upside down for 48 hrs in absence of liver S9 mixture; format: toxicity, organism-based; settings: salmonella enterica subsp. enterica serovar typhimurium; how it was run: as §3
L1210 [22] = assay: Antitumor activity against mouse L1210 cells xenografted in BDF-1 mouse assessed as increase in mean survival time at 1.5 mmol/kg, po qd for 2 weeks; format: functional
How it was run: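 Male BDF-1 mice inoculated intraperitoneally on day 0 with L1210 leukemia cells (1 × 10⁶/mL). Cells were kept in RPMI 1640 with 10% fetal bovine serum at 37 °C, 5% CO₂, subcultured once or twice weekly, and resuspended in PBS. Compounds were given orally, with maximum doses set from acute toxicity. Read-out was mean survival time versus untreated control.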

[23] = Toxicity in po dosed BDF-1 mouse; format: organism-based; settings: in vivo
[24] = Toxicity in po dosed BDF-1 mouse administered qd for 28 days; format: organism-based; settings: in vivo
L1210 [25] = assay: Antitumor activity against mouse L1210 cells xenografted in BDF-1 mouse assessed as increase in mean survival time at 0.16 mmol/kg, po administered 5 days in a week for 3 weeks
L1210 [26] = assay: Antitumor activity against mouse L1210 cells xenografted in BDF-1 mouse assessed as increase in mean survival time at 0.080 mmol/kg, po administered 5 days in a week for 3 weeks

| Compound | IC50 (NCI-H69) | IC50 [1] | IC50 (MCF7) | IC50 (HeLa) | Activity (Salmonella typhimurium [2]) | Activity (Salmonella typhimurium [3]) | Activity (Salmonella typhimurium [4]) | Activity (Salmonella typhimurium [5]) | Activity (Salmonella typhimurium [6]) | Activity (Salmonella typhimurium [7]) | Activity (Salmonella typhimurium [8]) | Activity (Salmonella typhimurium [9]) | Activity (Salmonella typhimurium [10]) | Activity (Salmonella typhimurium [11]) | Activity (Salmonella typhimurium [12]) | Activity (Salmonella typhimurium [13]) | Activity (Salmonella typhimurium [14]) | Activity (Salmonella typhimurium [15]) | Activity (Salmonella typhimurium [16]) | Activity (Salmonella typhimurium [17]) | further results |
| --- | --- | --- | --- | --- | --- | --- | --- | --- | --- | --- | --- | --- | --- | --- | --- | --- | --- | --- | --- | --- | --- |
| CCCCCOC(=O)Nc1nc(=O)n([C@@H]2O[C@H](C)[C@H]3OC(=O)O[C@H]32)cc1F | 180 µg/mL (≈ 467 µM) | 140 µg/mL (≈ 363 µM) | 80 µg/mL (≈ 208 µM) | 0.08 µg/mL (≈ 0.208 µM) | Non-toxic | Non-toxic | Non-toxic | Non-toxic | Non-toxic | Non-toxic | Non-toxic | Non-toxic | Non-toxic | Non-toxic | Non-toxic | Non-toxic | Non-toxic | Non-toxic | Non-toxic | Non-toxic | Activity (Salmonella typhimurium [18]): Non-toxic; Activity (Salmonella typhimurium [19]): Non-toxic; Activity (Salmonella typhimurium [20]): Non-toxic; Activity (Salmonella typhimurium [21]): Non-toxic; MST (L1210 [22]): 17.3 days |
| C[C@H]1O[C@@H](n2cc(F)c(NC(=O)Oc3ccc([N+](=O)[O-])cc3)nc2=O)[C@@H]2OC(=O)O[C@@H]21 | 30 µg/mL (≈ 68.8 µM) | 6 µg/mL (≈ 13.8 µM) | 6 µg/mL (≈ 13.8 µM) | 0.03 µg/mL (≈ 0.0688 µM) | Non-toxic | Non-toxic | Non-toxic | Non-toxic | Non-toxic | Non-toxic | Non-toxic | Non-toxic | Non-toxic | Non-toxic | Non-toxic | Non-toxic | Non-toxic | Non-toxic | Non-toxic | Non-toxic | Activity (Salmonella typhimurium [18]): Non-toxic; Activity (Salmonella typhimurium [19]): Non-toxic; Activity (Salmonella typhimurium [20]): Non-toxic; Activity (Salmonella typhimurium [21]): Non-toxic; LD50 [23]: 2000 mg/kg; LD50 at 672 h [24]: 200 mg/kg; MST (L1210 [25]): 23.4 days; MST (L1210 [26]): 27.1 days |
| C[C@H]1O[C@@H](n2cc(F)c(NC(=O)Oc3ccc(Cl)cc3)nc2=O)[C@@H]2OC(=O)O[C@@H]21 | 3 µg/mL (≈ 7.05 µM) | 3 µg/mL (≈ 7.05 µM) | 30 µg/mL (≈ 70.5 µM) | 0.006 µg/mL (≈ 0.0141 µM) |  |  |  |  |  |  |  |  |  |  |  |  |  |  |  |  | LD50 [23]: 2000 mg/kg; LD50 at 672 h [24]: 200 mg/kg; MST (L1210 [25]): 23.7 days; MST (L1210 [26]): 26.3 days |
| CCCCCOC(=O)Nc1nc(=O)n([C@@H]2O[C@H](C)[C@@H](O)[C@H]2O)cc1F [CAPECITABINE] | 300 µg/mL (≈ 835 µM) | 160 µg/mL (≈ 445 µM) | 710 µg/mL (≈ 1980 µM) | 0.05 µg/mL (≈ 0.139 µM) | Non-toxic | Non-toxic | Non-toxic | Non-toxic | Non-toxic | Non-toxic | Non-toxic | Non-toxic | Non-toxic | Non-toxic | Non-toxic | Non-toxic | Non-toxic | Non-toxic | Non-toxic | Non-toxic | Activity (Salmonella typhimurium [18]): Non-toxic; Activity (Salmonella typhimurium [19]): Non-toxic; Activity (Salmonella typhimurium [20]): Non-toxic; Activity (Salmonella typhimurium [21]): Non-toxic; MST (L1210 [22]): 12.8 days; MST (L1210 [25]): 19.6 days; MST (L1210 [26]): 20.3 days |
